Legend:
[1] = Selectivity index, ratio of CC50 for human MT4 cells to EC50 for HIV-1 3B infected in human MT4 cells; assay type: toxicity, cell-based; conditions: read-out: Ratio CC50/EC50
Summary of the method: (§1)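 Ratio CC50/EC50. Both values come from MTT viability of MT-4 cells read 5 days after infection with HIV-1 IIIB or HIV-2 ROD, or after mock infection for CC50.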

[2] = Cytotoxicity against human MT4 cells after 5 days by MTT assay; assay type: cell-based
Summary of the method: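 Mock-infected MT-4 cells (6 × 10⁵ cells/mL) were exposed to serial fivefold compound dilutions. Viability was measured by MTT after 5 days.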

[3] = test system: Human immunodeficiency virus 1; test: Antiviral activity against HIV1; assay type: functional, organism-based
[4] = Selectivity index, ratio of CC50 for human MT4 cells to EC50 for HIV-2 ROD infected in human MT4 cells; assay type: toxicity, cell-based; conditions: read-out: Ratio CC50/EC50; summary of the method: as §1
[5] = test system: Human immunodeficiency virus 2; test: Antiviral activity against HIV2 ROD infected in human MT4 cells assessed as protection against viral-induced cytotoxicity after 5 days by MTT assay; assay type: functional, organism-based; conditions: Human immunodeficiency virus 2, ISOLATE ROD, MT4, 120 h
Summary of the method: (§2)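 MT-4 cells were infected with HIV-1 IIIB or HIV-2 ROD stock at 100–300 CCID50 and exposed to serial fivefold compound dilutions, with untreated virus-infected and mock-infected controls. Cell viability was read by MTT after 5 days.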

[6] = test system: Human immunodeficiency virus 1; test: Antiviral activity against HIV1 3B infected in human MT4 cells assessed as protection against viral-induced cytotoxicity after 5 days by MTT assay; assay type: functional, organism-based; conditions: Human immunodeficiency virus 1, 3B, MT4, 120 h; summary of the method: as §2
[7] = target: Human immunodeficiency virus type 1 reverse transcriptase (Human immunodeficiency virus 1, UniProt Q72547); test: Inhibition of HIV1 reverse transcriptase assessed as inhibition of biotinylated dUTP incorporation after 1 hr by ELISA
Summary of the method: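 Kit-based colorimetric ELISA. HIV-1 RT was incubated with template and DIG-dUTP, biotin-dUTP and dTTP, with or without inhibitor, for 1 h at 37 °C. Product was captured on streptavidin plates for 1 h at 37 °C, then anti-DIG-POD for 1 h at 37 °C, and ABTS was developed at 25 °C. A405 was read and percent inhibition calculated.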

EC50 [3] [µM]	IC50 [7] [µM]	SMILES	selectivity ratio [1]	CC50 at 120 h [2] [µM]	selectivity ratio [4]	EC50 [5] [µM]	EC50 [6] [µM]
		N#CCN1C(=O)N(Cc2ccccc2)S(=O)(=O)c2cscc21	559	503			
0.01		O=C1N(Cc2ccccc2Cl)c2cscc2S(=O)(=O)N1Cc1ccccc1	> 119	> 119			
		C=CCN1C(=O)N(Cc2ccccc2)S(=O)(=O)n2cccc21	> 1	> 802	< 1	> 802	> 802
> 20		Cn1ncc2c1N(Cc1ccccc1Cl)S(=O)(=O)N(Cc1ccccc1)C2=O					
> 300		Cn1ncc2c1S(=O)(=O)N(Cc1ccccc1)C(=O)N2Cc1ccccc1Cl					
		CC(C)=CCN1C(=O)N(Cc2ccccc2)S(=O)(=O)n2cccc21	9	226	< 1	> 226	25
		O=C1N(Cc2ccccc2)c2cccn2S(=O)(=O)N1Cc1cccc(F)c1	6	288	1	> 324	52
	58.3	N#Cc1ccccc1CN1C(=O)N(Cc2cccc(F)c2)S(=O)(=O)n2cccc21	> 55	> 305	1	> 305	5.6
		O=C1N(Cc2ccccc2Cl)c2cccn2S(=O)(=O)N1Cc1cccc(F)c1	21	231	< 1	> 262	11
		O=C1N(Cc2ccccc2Br)c2cccn2S(=O)(=O)N1Cc1cccc(F)c1	> 9	> 269	1	> 269	29
		O=C1N(Cc2cccc(Cl)c2)c2cccn2S(=O)(=O)N1Cc1cccc(F)c1	29	208	< 1	> 212	7.2
		O=C1N(Cc2ccc(Cl)cc2Cl)c2cccn2S(=O)(=O)N1Cc1cccc(F)c1	< 1	249	1	> 275	> 249
		N#CCN1C(=O)N(Cc2cccc(F)c2)S(=O)(=O)n2cccc21	5	172	< 1	> 187	34
		N#Cc1ccccc1CN1C(=O)N(Cc2cccc(Cl)c2)S(=O)(=O)n2cccc21	> 33	> 293	1	> 293	8.9
		O=C1N(Cc2ccc(Cl)cc2Cl)c2cccn2S(=O)(=O)N1Cc1cccc(Cl)c1	< 1	251	1	> 265	> 251
		O=C1N(Cc2ccccc2Cl)c2cccn2S(=O)(=O)N1Cc1cccc(Br)c1	> 14	> 260	1	> 260	18

EC50 [3] [µM]	IC50 [7] [µM]	SMILES	selectivity ratio [1]	CC50 at 120 h [2] [µM]	selectivity ratio [4]	EC50 [5] [µM]	EC50 [6] [µM]
		O=C1N(Cc2ccc(Cl)cc2Cl)c2cccn2S(=O)(=O)N1Cc1cccc(Br)c1		> 243	1	> 243	> 243
		O=C1N(Cc2ccccc2)c2cccn2S(=O)(=O)N1Cc1ccccc1	5	196	< 1	> 267	43
	56.9	N#Cc1ccccc1CN1C(=O)N(Cc2ccccc2)S(=O)(=O)n2cccc21	> 63	> 318	1	> 318	5.1
		N#Cc1cccc(CN2C(=O)N(Cc3ccccc3)S(=O)(=O)n3cccc32)c1	> 49	> 318	1	> 318	6.5
		O=C1N(Cc2ccccc2Cl)c2cccn2S(=O)(=O)N1Cc1ccccc1	12	291	1	> 311	23
		O=C1N(Cc2ccccc2Br)c2cccn2S(=O)(=O)N1Cc1ccccc1	8	226	< 1	> 226	30
		O=C1N(Cc2cccc(Cl)c2)c2cccn2S(=O)(=O)N1Cc1ccccc1	5	196	< 1	> 239	40
		O=C1N(Cc2ccc(Cl)cc2Cl)c2cccn2S(=O)(=O)N1Cc1ccccc1	< 1	218	< 1	> 273	> 218
		O=C1N(Cc2ccc(F)cc2)c2cccn2S(=O)(=O)N1Cc1ccccc1	< 1	150	< 1	> 150	> 190
		Cc1ccc(CN2C(=O)N(Cc3ccccc3)S(=O)(=O)n3cccc32)cc1	< 1	241	< 1	> 241	> 241
		N#CCN1C(=O)N(Cc2ccccc2)S(=O)(=O)n2cccc21	< 1	180	< 1	> 180	> 187
		O=C1N(C/C=C/c2ccccc2)c2cccn2S(=O)(=O)N1Cc1ccccc1		> 318	1	> 318	> 318
		Nc1ccn([C@@H]2CS[C@H](CO)O2)c(=O)n1 [LAMIVUDINE]	> 47	> 87	> 15	5.9	1.8
		Cc1ccnc2c1NC(=O)c1cccnc1N2C1CC1 [NEVIRAPINE]		> 15			
		Nc1ccn([C@H]2CC[C@@H](CO)O2)c(=O)n1 [ZALCITABINE]	> 68	> 95			

Reference: ChEMBL document CHEMBL2440007, “Design, synthesis and biological evaluation of N2,N4-disubstituted-1,1,3-trioxo-2H,4H-pyrrolo[1,2-b][1,2,4,6]thiatriazine derivatives as HIV-1 NNRTIs” (Bioorg Med Chem, 2013)
